Compounds with a hit are over-represented: about 2.1% of the library has one in this group of screens.
LMPTP block = blocks human LMPTP phosphatase; inhibition, % at 20 µM; recombinant LMPTP-A, OMFP fluorogenic substrate, fluorescence intensity; P24666; 360,000 tested, 0.22% active;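 active = compounds that cut the enzyme signal by at least half of the control window in the single-dose screen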
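Test system – LMPTP-A enzyme · Amount – LMPTP-A at 0.625 nM final in the reaction · Buffer or medium – Bis-Tris pH 6.0, DTT, detergent · Reagent – OMFP 400 µM · Doses – single 20 µM dose · Schedule – reaction 50 min, room temperature, dark · Detection – fluorescence intensity of OMFP turnover product · Evaluation – percent inhibition versus substrate-only and uninhibited controls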
SUMO1 PPI mod = alters human SUMO1 binding to SIM partners | 360,000 tested, 0.33% active | SUMO1 binding to a labelled peptide, TR-FRET, 1 h | inhibition, % at 20 µM | P63165; in the data active = inhibition above about 37%
GRK2 inh = human GRK2 inhibition via aptamer displacement. P25098. bead flow cytometry, FAM-aptamer displacement from GRK2. inhibition of aptamer binding, % at 10 µM. 330,000 tested, 0.59% active. AID 488847;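 active = inhibition of aptamer binding above 40%, roughly 3 SD of noise, on plates passing a quality check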;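 note: median bead fluorescence of bound FAM aptamer so fluorescent compounds give negative values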
STEP block = STEP (human) phosphatase inhibition | recombinant STEP, OMFP fluorogenic substrate, fluorescence | inhibition, % at 20 µM | 360,000 tested, 0.25% active | P54829;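 active = inhibition at 20 µM, scaled per plate between control wells, above about 37%, limit read from the data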
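Test system: STEP tyrosine phosphatase / Reagent: OMFP at 25 µM / Doses: 20 µM, 1% DMSO / Read-out: percent inhibition scaled to no-enzyme and uninhibited-enzyme controls, plate-pattern corrected / Detection: FITC-channel fluorescence of OMFP product / Medium: Bis-Tris buffer pH 6.0, 2.5 mM DTT, 0.005% Tween 20 / Schedule: 20 min at room temperature, dark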
Scp1 inh = Scp-1 (human) phosphatase inhibition. Q9GZU7. Recombinant Scp1, phosphopeptide, malachite green phosphate absorbance. inhibition, % at 20 µM. 340,000 tested, 0.88% active;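 active = inhibition above about 50% at 20 µM, limit read from the data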
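System: truncated SCP-1 phosphatase (76-261aa); medium: Tris acetate buffer pH 5.5 with MgCl2 and Tween-20; incubation: 45 min room-temperature reaction, 5 min colour, 30 min stabiliser; compound: single 20 µM dose, 1% DMSO; reagent: Phosphorylated 17-residue peptide substrate; read-out: % inhibition at 20 µM; technique: colorimetric free-phosphate detection, absorbance 630 nm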
DNMT1 block = blocks human DNA methyltransferase DNMT1. DNMT1 molecular beacon, Hinp1I cleavage, fluorescence. 360,000 tested, 0.83% active. AID 588458. P26358. inhibition (reported as % activation of signal), % at 10 µM; in the data active = inhibition above about 50%
Target sequence (P26358 504-1616 limits assumed): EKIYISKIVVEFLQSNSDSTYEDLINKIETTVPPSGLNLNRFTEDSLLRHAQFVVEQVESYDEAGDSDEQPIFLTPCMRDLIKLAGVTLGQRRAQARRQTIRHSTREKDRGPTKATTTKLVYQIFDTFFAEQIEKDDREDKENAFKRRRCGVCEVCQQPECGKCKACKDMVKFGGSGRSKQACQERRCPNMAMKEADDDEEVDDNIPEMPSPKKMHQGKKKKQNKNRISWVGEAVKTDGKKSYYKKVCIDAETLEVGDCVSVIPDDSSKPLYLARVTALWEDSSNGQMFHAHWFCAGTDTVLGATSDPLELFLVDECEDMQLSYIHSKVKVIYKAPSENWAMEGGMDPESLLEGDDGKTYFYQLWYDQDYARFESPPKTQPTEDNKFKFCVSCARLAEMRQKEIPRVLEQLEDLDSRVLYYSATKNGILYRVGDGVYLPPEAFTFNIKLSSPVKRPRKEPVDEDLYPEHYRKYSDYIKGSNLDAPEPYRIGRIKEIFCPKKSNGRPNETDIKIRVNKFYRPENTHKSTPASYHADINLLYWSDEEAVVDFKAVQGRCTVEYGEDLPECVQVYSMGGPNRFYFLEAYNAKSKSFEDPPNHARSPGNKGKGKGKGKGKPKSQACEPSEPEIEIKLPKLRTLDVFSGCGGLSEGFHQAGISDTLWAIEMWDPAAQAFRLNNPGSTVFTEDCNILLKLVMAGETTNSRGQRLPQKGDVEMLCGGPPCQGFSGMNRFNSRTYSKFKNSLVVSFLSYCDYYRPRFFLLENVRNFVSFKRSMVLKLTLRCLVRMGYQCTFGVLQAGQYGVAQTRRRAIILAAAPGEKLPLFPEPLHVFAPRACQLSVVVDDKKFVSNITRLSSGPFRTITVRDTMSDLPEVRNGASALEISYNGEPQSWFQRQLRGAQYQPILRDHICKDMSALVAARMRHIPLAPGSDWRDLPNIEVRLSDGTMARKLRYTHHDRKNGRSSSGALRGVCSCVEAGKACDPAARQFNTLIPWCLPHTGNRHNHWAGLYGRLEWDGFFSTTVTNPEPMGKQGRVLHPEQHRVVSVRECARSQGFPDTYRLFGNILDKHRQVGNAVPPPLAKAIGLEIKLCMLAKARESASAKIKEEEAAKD
Scp1 confirm = Scp-1 (human) inhibition, single-dose confirmed. inhibition, % at 20 µM. shares compounds with Scp1 inh. recombinant SCP-1 catalytic domain, phosphate release, malachite green absorbance. 2,500 tested, 61% active
MG interference = interferes with malachite green readout, flagging false Scp-1 hits; 2,500 tested, under 10 active; shares compounds with Scp1 inh; Colorimetric interference counterscreen, malachite green absorbance 630 nm; apparent inhibition (interference), % at 20 µM;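 note: compounds added after enzyme reaction finished so only phosphate colour detection is probed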
Scp-1 Tm shift = Scp-1 (human) binding by thermal shift; shares compounds with Scp1 inh; 1,500 tested, 25% active; Recombinant SCP1, Sypro Orange thermal shift Tm; thermal shift relative to vanadate control, % at 40 µM;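 active = substances whose mean melting-temperature shift, as a percentage of the reference inhibitor's shift, reaches about 5.3%, limit read from the data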
A number is an active result; . = inactive; / = no result shown; ! = repeats disagree.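 Rule for the calls, unless noted: active = inhibition of at least 30% at 20 µM; inactive = the rest.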

SMILES	LMPTP block	SUMO1 PPI mod	GRK2 inh	STEP block	Scp1 inh	DNMT1 block	Scp1 confirm	MG interference	Scp-1 Tm shift
O=C(O)/C(=C\c1cccc([N+](=O)[O-])c1)c1ccc(S(=O)(=O)N2CCCCC2)s1	.	.	.	.	52.0	.	73.0	.	19.6
NC(=O)C1(N2CCCCC2)CCN(C(=S)Nc2ccccc2)CC1	.	.	.	.	.	.	/	/	/
CCOc1ccccc1N1CCN(S(=O)(=O)c2ccc3c4c(cccc24)C(=O)N3)CC1	.	.	.	.	61.3	.	50.3	.	.
CCn1c(SCC(=O)Nc2cc(C)on2)nnc1-c1ccc(OC)cc1	.	.	.	.	.	.	/	/	/
O=C(Nc1nc2ccc(F)cc2s1)C1=COCCO1	.	.	.	.	.	.	/	/	/
Nc1ccc(-c2ccc(N)c(C(=O)O)c2)cc1C(=O)O	.	.	.	.	54.9	.	.	.	/
COc1ccc(Cc2c(-c3ccccc3)nc3c(C)cc(Br)cn23)c(C)c1	.	.	/	.	/	.	/	/	/
Cc1cccc(CN(CC(=O)N/N=C/c2ccco2)S(=O)(=O)c2ccc(Cl)cc2)c1	.	.	.	.	58	.	48	.	.
CCOC(=O)c1c(NC(=O)COC(=O)c2ccc(NC(=O)CC#N)cc2)sc(C(=O)NC)c1C	.	57.2	.	.	57.6	.	61.6	.	.
CC1CCCC(C)N1c1nnc(NC(=O)Cn2c(=O)oc3ccccc32)s1 (stereo not drawn)	.	.	.	.	95	.	.	.	/
Cc1nn(CC(=O)NCc2cc3ccccc3[nH]2)c(C)c1[N+](=O)[O-]	.	.	.	.	.	.	/	/	/
COC(=O)c1ccccc1NC(=O)CSc1nc(N)cc(=O)[nH]1	.	.	.	.	56.7	.	34.5	.	.
CCN(CCCCN1C(=O)c2ccccc2C1=O)c1ccc2c(c1)C(=O)N(C)C2=O	.	.	.	.	67.5	.	68.2	.	.
Cc1cc(C)n2c(SC/C(O)=C(\C#N)c3nc4ccccc4[nH]3)nnc2n1	.	.	.	.	76.1	.	63.2	.	11.3
Cc1ccc(NC(=O)CSCC(=O)OCc2cc(=O)oc3cc(O)ccc23)c(C)c1	.	.	.	.	.	.	/	/	/
CCCCCCCCN1C(=O)[C@H](CC(=O)NCc2cccc3ccccc23)C[C@@]2(C(=O)OC)CC(C)(C)CC=C12	.	.	/	/	/	/	/	/	/
CCOC(=O)c1cnc2nc(NCc3ccc(OCc4ccccc4)cc3)[nH]n2c1=O	.	.	.	.	71	.	91	.	.
O=C(O)c1cc(S(=O)(=O)N2CCN(S(=O)(=O)c3ccc4ccccc4c3)CC2)ccc1Br	.	.	.	.	59	.	63	.	8.7
Cc1nc(N)sc1-c1csc(NCc2ccccc2)n1	.	.	.	.	.	.	/	/	/
CCCCC(=O)N(C)c1c(CC)nc2c(OCC(=O)N3CCOCC3)cccn12	.	.	/	.	/	.	/	/	/
Cn1nnc(-c2ccc(OCc3ccccc3F)cc2)n1	.	.	.	.	65	.	.	.	/
O=C(Nc1cc([N+](=O)[O-])ccc1O)c1ccc2c(c1)C(=O)N(Cc1ccco1)C2=O	.	.	.	.	55	.	.	.	/
COc1ccc(-c2nc(-c3ccccn3)ncc2S(C)(=O)=O)cc1	.	.	.	.	.	.	/	/	/
C=CCn1c(N)cc(=O)nc1SC(C)C(=O)Nc1cccc2ccccc12 (stereo not drawn)	.	.	.	.	.	.	.	.	/
Cc1ccn2c(=O)c(NC(=O)c3ccc4c(c3)OCO4)c(C)nc2c1	.	.	/	.	/	.	/	/	/
SMILES	LMPTP block	SUMO1 PPI mod	GRK2 inh	STEP block	Scp1 inh	DNMT1 block	Scp1 confirm	MG interference	Scp-1 Tm shift
Clc1ccc(C=NN2CCCCCC2)c(Cl)c1	.	.	/	.	67	.	.	.	/
O=C1N=c2ccccc2=C1c1sc(NS(=O)(=O)Cc2ccccc2)nc1O	.	.	.	.	93	.	84	.	31
Cc1cc(C(=O)O)ccc1-n1c(C)cc(C=C2C(=O)c3ccccc3C2=O)c1C	.	.	.	.	.	.	/	/	/
CCNC(=O)C1(C)CCCN(C(=O)c2ccnc(Cl)c2)C1 (stereo not drawn)	.	.	/	.	/	.	/	/	/
CN(CC(=O)NC(=O)NC(C)(C)C)CC(=O)Nc1ccccc1Cl	.	.	.	.	.	.	/	/	/
Cc1cc(/C=C(\C#N)C(=O)N2CCOCC2)c(C)n1C1CCCC1	.	.	.	.	.	.	/	/	/
Cc1c(NC(=O)COC(=O)c2cccn2C)c(=O)n(-c2ccccc2)n1C	.	.	.	.	.	.	/	/	/
CC(=O)Nc1ccc(S(=O)(=O)NCCC(=O)OCC(=O)N2CCN(C(=O)c3ccco3)CC2)cc1	.	.	.	.	76.8	.	66.3	.	5.9
O=C(COC(=O)c1ccc(O)cc1)Nc1ccc2c(c1)OCO2	.	.	.	.	.	.	/	/	/
CCN(CC(=O)NCc1cccs1)C(=O)c1ccc(NS(=O)(=O)c2cccc([N+](=O)[O-])c2)cc1	.	.	.	.	.	.	/	/	/
COc1ccc(Br)cc1/C=C(\C(=O)O)c1ccc(S(=O)(=O)N2CCCC2)s1	.	.	.	.	66.7	.	59.9	.	6.3
COc1cc(NC(=S)N2CCCC(CO)C2)cc(OC)c1 (stereo not drawn)	.	.	.	.	70	.	.	.	/
Cc1ccccc1C(=O)NCC(=O)OC(C)C(=O)Nc1cccc(S(=O)(=O)N2CCOCC2)c1 (stereo not drawn)	.	.	.	.	.	.	/	/	/
O=c1[nH]c(CSc2nnc(Nc3ccccc3)s2)nc2ccccc12	.	.	.	.	.	.	/	/	/
CC(O)/C=C/c1cccc[n+]1C (stereo not drawn)	.	.	.	.	96	.	85	.	.
COCCCN(C(=O)c1cc(-c2ccco2)nc2ccccc12)c1c(N)n(Cc2ccccc2)c(=O)[nH]c1=O	.	.	.	.	64	.	47	.	5.4
CCN(CC)c1ncnc2c1ncn2[C@H]1CN(Cc2ccc(OC)cc2)C[C@@H](CO)O1	.	.	/	.	/	.	/	/	/
C[n+]1cn(/N=C/c2ccccc2)c2ccccc21	.	.	.	.	113.4	.	.	.	/
Cc1ccc(NC(=O)Cn2nnc(C(=O)NCc3cccs3)c2N)cc1Cl	.	.	.	.	.	.	/	/	/
C=CCn1c(SCC(C)=O)nc2scc(-c3ccc(C)o3)c2c1=O	.	.	.	.	.	.	/	/	/
O=C(Nc1nc2ccsc2c(=O)s1)c1ccc(F)cc1	65	.	/	98	96	.	51	.	.
COc1ccc(/C=N/NC(=O)c2ccc(O)cc2O)cc1CSc1ccccn1	.	.	.	.	57	.	64	.	.

Screens as filed in PubChem.
